Test results reported in ChEMBL document CHEMBL3739352, “Anticonvulsant activity, crystal structures, and preliminary safety evaluation of N-trans-cinnamoyl derivatives of selected (un)modified aminoalkanols” (Eur J Med Chem, 2016).
The source made the active and inactive calls. The calls are words filed in the database; no cut-off is given here.

What was measured:
Salmonella typhimurium [1] = experiment: Mutagenicity in Salmonella typhimurium TA1535 assessed as number of revertants at 4 ug/plate by Ames test (reference value: 10 +/- 3); assay type: toxicity, organism-based; conditions: salmonella enterica subsp. enterica serovar typhimurium
Salmonella typhimurium [2] = experiment: Mutagenicity in Salmonella typhimurium TA98 assessed as number of revertants at 1000 ug/plate by Ames test (reference value: 23 +/- 3); assay type: toxicity, organism-based; conditions: salmonella enterica subsp. enterica serovar typhimurium
Mus musculus [3] = experiment: Anticonvulsant activity in albino Carworth Farms No.1 mouse assessed as protection against subcutaneous dosed pentetrazol-induced seizures at 100 mg/kg, ip after 0.5 hrs; assay type: functional, organism-based
Method in brief: (§1)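 Mouse i.p. screen in Carworth Farms No.1 albino mice at 30, 100 or 300 mg/kg in 0.5% methylcellulose. Testing was at 0.5 and 4 h after injection, by maximal electroshock or by subcutaneous pentetrazol challenge. Scoring was number protected / number used.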

Salmonella typhimurium [4] = experiment: Mutagenicity in Salmonella typhimurium TA1535 assessed as number of revertants at 20 ug/plate by Ames test (reference value: 10 +/- 3); assay type: toxicity, organism-based; conditions: salmonella enterica subsp. enterica serovar typhimurium
Salmonella typhimurium [5] = experiment: Mutagenicity in Salmonella typhimurium TA100 assessed as mutagenic index at 4 ug/plate by Ames test; assay type: toxicity, organism-based; conditions: salmonella enterica subsp. enterica serovar typhimurium
Method in brief: (§2)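 Ames preincubation test. Strain culture was grown 12 h at 37 °C in nutrient broth, then mixed with compound in DMSO (final 4, 20, 100, 500, 1000 per plate) and buffer in top agar with trace histidine. This was plated on glucose minimal agar for 48 h at 37 °C. Mutagenic index = revertants with compound / DMSO control revertants, from three independent repeats.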

Salmonella typhimurium [6] = experiment: Mutagenicity in Salmonella typhimurium TA98 assessed as mutagenic index at 20 ug/plate by Ames test; assay type: toxicity, organism-based; conditions: salmonella enterica subsp. enterica serovar typhimurium
Salmonella typhimurium [7] = experiment: Mutagenicity in Salmonella typhimurium TA1535 assessed as number of revertants at 1000 ug/plate by Ames test (reference value: 10 +/- 3); assay type: toxicity, organism-based; conditions: salmonella enterica subsp. enterica serovar typhimurium
Salmonella typhimurium [8] = experiment: Mutagenicity in Salmonella typhimurium TA98 assessed as number of revertants at 4 ug/plate by Ames test (reference value: 23 +/- 3); assay type: toxicity, organism-based; conditions: salmonella enterica subsp. enterica serovar typhimurium
Mus musculus [9] = experiment: Anticonvulsant activity in albino Carworth Farms No.1 mouse assessed as protection against maximal electroshock-induced seizures at 100 mg/kg, ip after 4 hrs; assay type: functional, organism-based; method in brief: as §1
Mus musculus [10] = experiment: Anticonvulsant activity in albino Carworth Farms No.1 mouse assessed as protection against subcutaneous dosed pentetrazol-induced seizures at 300 mg/kg, ip after 0.5 hrs; assay type: functional, organism-based; method in brief: as §1
Mus musculus [11] = experiment: Anticonvulsant activity in albino Carworth Farms No.1 mouse assessed as protection against maximal electroshock-induced seizures at 30 mg/kg, ip after 4 hrs; assay type: functional, organism-based; method in brief: as §1
Salmonella typhimurium [12] = experiment: Mutagenicity in Salmonella typhimurium TA98 assessed as number of revertants at 500 ug/plate by Ames test (reference value: 23 +/- 3); assay type: toxicity, organism-based; conditions: salmonella enterica subsp. enterica serovar typhimurium
Salmonella typhimurium [13] = experiment: Mutagenicity in Salmonella typhimurium TA100 assessed as number of revertants at 500 ug/plate by Ames test (reference value: 77 +/-4); assay type: toxicity, organism-based; conditions: salmonella enterica subsp. enterica serovar typhimurium
Method in brief: (§3)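 Salmonella TA100 preincubation Ames assay: overnight-type 12 h broth culture at 37 °C, compound in DMSO at final 4–1000 per plate, top agar with trace histidine, glucose minimal agar, 48 h at 37 °C. Revertant colonies per plate were counted, with a DMSO negative control and a sodium azide positive control. Three independent repetitions were run.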

Mus musculus [14] = experiment: Anticonvulsant activity in albino Carworth Farms No.1 mouse assessed as protection against subcutaneous dosed pentetrazol-induced seizures at 100 mg/kg, ip after 4 hrs; assay type: functional, organism-based; method in brief: as §1
Mus musculus [15] = experiment: Anticonvulsant activity in albino Carworth Farms No.1 mouse assessed as protection against maximal electroshock-induced seizures at 30 mg/kg, ip after 0.5 hrs; assay type: functional, organism-based; method in brief: as §1
Salmonella typhimurium [16] = experiment: Mutagenicity in Salmonella typhimurium TA98 assessed as mutagenic index at 100 ug/plate by Ames test; assay type: toxicity, organism-based; conditions: salmonella enterica subsp. enterica serovar typhimurium
Mus musculus [17] = experiment: Anticonvulsant activity in albino Carworth Farms No.1 mouse assessed as protection against maximal electroshock-induced seizures at 100 mg/kg, ip after 0.5 hrs; assay type: functional, organism-based; method in brief: as §1
Salmonella typhimurium [18] = experiment: Mutagenicity in Salmonella typhimurium TA100 assessed as number of revertants at 1000 ug/plate by Ames test (reference value: 77 +/-4); assay type: toxicity, organism-based; conditions: salmonella enterica subsp. enterica serovar typhimurium; method in brief: as §3
[19] = Lipophilicity of the compound using 85% methanol in water at 1 mg/ml by RT-TLC analysis; assay type: physicochemical; conditions: buffer
Method in brief: (§4)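 Reversed-phase TLC with a methanol–water mobile phase at the stated methanol content (v/v). Compounds were spotted from 1 mg/mL methanol solutions after 1 h chamber saturation and located under UV light. Rf was measured and RM = log(1/Rf − 1) calculated.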

[20] = Lipophilicity of the compound using 65% methanol in water at 1 mg/ml by RT-TLC analysis; assay type: physicochemical; conditions: buffer; method in brief: as §4
Salmonella typhimurium [21] = experiment: Mutagenicity in Salmonella typhimurium TA100 assessed as number of revertants at 100 ug/plate by Ames test (reference value: 77 +/-4); assay type: toxicity, organism-based; conditions: salmonella enterica subsp. enterica serovar typhimurium; method in brief: as §3
Salmonella typhimurium [22] = experiment: Mutagenicity in Salmonella typhimurium TA1535 assessed as assessed as mutagenic index at 4 ug/plate by Ames test; assay type: toxicity, organism-based; conditions: salmonella enterica subsp. enterica serovar typhimurium; method in brief: as §2
Salmonella typhimurium [23] = experiment: Mutagenicity in Salmonella typhimurium TA1535 assessed as number of revertants at 500 ug/plate by Ames test (reference value: 10 +/- 3); assay type: toxicity, organism-based; conditions: salmonella enterica subsp. enterica serovar typhimurium
Salmonella typhimurium [24] = experiment: Mutagenicity in Salmonella typhimurium TA100 assessed as number of revertants at 4 ug/plate by Ames test (reference value: 77 +/-4); assay type: toxicity, organism-based; conditions: salmonella enterica subsp. enterica serovar typhimurium; method in brief: as §3
Mus musculus [25] = experiment: Neurotoxicity in albino Carworth Farms No.1 mouse at 300 mg/kg, ip after 4 hrs by rotarod test; assay type: toxicity, organism-based; conditions: in vivo
Method in brief: (§5)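 Mice (albino Carworth Farms No.1) were dosed i.p. at 30, 100 or 300 mg/kg in 0.5% methylcellulose. They were tested 0.5 and 4 h later on a 1-inch knurled rod rotating at 6 rpm. Neurotoxicity was scored if a mouse could not stay on the rod for at least 1 min in each of three trials. Results are given as animals toxic/animals tested, with deaths noted.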

Salmonella typhimurium [26] = experiment: Mutagenicity in Salmonella typhimurium TA1535 assessed as mutagenic index at 1000 ug/plate by Ames test; assay type: toxicity, organism-based; conditions: salmonella enterica subsp. enterica serovar typhimurium
[27] = Lipophilicity of the compound at 1 mg/ml by RT-TLC analysis relative to 0% methanol; assay type: physicochemical; conditions: methanol/water
Method in brief: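 Reversed-phase TLC used methanol–water mobile phases of 95–65% methanol. Compounds were applied from 1 mg/mL methanol solutions after 1 h chamber saturation, with UV detection. RM = log(1/Rf − 1) was calculated at each methanol level and extrapolated linearly (RM = RM0 + bC) to 0% methanol to give RM0.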

Salmonella typhimurium [28] = experiment: Mutagenicity in Salmonella typhimurium TA98 assessed as mutagenic index at 500 ug/plate by Ames test; assay type: toxicity, organism-based; conditions: salmonella enterica subsp. enterica serovar typhimurium
Salmonella typhimurium [29] = experiment: Mutagenicity in Salmonella typhimurium TA100 assessed as number of revertants at 20 ug/plate by Ames test (reference value: 77 +/-4); assay type: toxicity, organism-based; conditions: salmonella enterica subsp. enterica serovar typhimurium; method in brief: as §3
Salmonella typhimurium [30] = experiment: Mutagenicity in Salmonella typhimurium TA100 assessed as mutagenic index at 100 ug/plate by Ames test; assay type: toxicity, organism-based; conditions: salmonella enterica subsp. enterica serovar typhimurium; method in brief: as §2
Salmonella typhimurium [31] = experiment: Mutagenicity in Salmonella typhimurium TA98 assessed as mutagenic index at 1000 ug/plate by Ames test; assay type: toxicity, organism-based; conditions: salmonella enterica subsp. enterica serovar typhimurium
[32] = Lipophilicity of the compound using 75% methanol in water at 1 mg/ml by RT-TLC analysis; assay type: physicochemical; conditions: buffer; method in brief: as §4
Mus musculus [33] = experiment: Neurotoxicity in albino Carworth Farms No.1 mouse at 30 mg/kg, ip after 0.5 hrs by rotarod test; assay type: toxicity, organism-based; conditions: in vivo; method in brief: as §5
Mus musculus [34] = experiment: Neurotoxicity in albino Carworth Farms No.1 mouse at 100 mg/kg, ip after 0.5 hrs by rotarod test; assay type: toxicity, organism-based; conditions: in vivo; method in brief: as §5

SMILES	Activity (Salmonella typhimurium [1])	Activity (Salmonella typhimurium [2])	Activity (Mus musculus [3])	Activity (Salmonella typhimurium [4])	Activity_index (Salmonella typhimurium [5])	Activity_index (Salmonella typhimurium [6])	Activity (Salmonella typhimurium [7])	Activity (Salmonella typhimurium [8])	Activity (Mus musculus [9])	Activity (Mus musculus [10])	Activity (Mus musculus [11])	Activity (Salmonella typhimurium [12])	Activity (Salmonella typhimurium [13])	Activity (Mus musculus [14])	Activity (Mus musculus [15])	Activity_index (Salmonella typhimurium [16])	Activity (Mus musculus [17])	Activity (Salmonella typhimurium [18])	Rm [19]	Rm [20]	also measured
CCC(CO)NC(=O)/C=C/c1ccccc1 (racemic)	11	19	inactive	5	0.9	1	13	21	inactive	Active	inactive	21	72	inactive	inactive	1	inactive	64	-0.29	0.25	Activity (Salmonella typhimurium [21]): 64; Activity_index (Salmonella typhimurium [22]): 1.1; Activity (Salmonella typhimurium [23]): 13; Activity (Salmonella typhimurium [24]): 68; Activity (Mus musculus [25]): Non-toxic; Activity_index (Salmonella typhimurium [26]): 1.3; Rm [27]: 2.093; Activity_index (Salmonella typhimurium [28]): 0.9; Activity (Salmonella typhimurium [29]): 62; Activity_index (Salmonella typhimurium [30]): 0.8; Activity_index (Salmonella typhimurium [31]): 0.8; Rm [32]: -0.19; Activity (Mus musculus [33]): Non-toxic; Activity (Mus musculus [34]): Non-toxic
CC(C)C(CO)NC(=O)/C=C/c1ccccc1 (racemic)	5	15	inactive	6	1.1	0.8	7	20	inactive	inactive	inactive	16	79	inactive	inactive	0.8	inactive	80	-0.16	0.31	Activity (Salmonella typhimurium [21]): 80; Activity_index (Salmonella typhimurium [22]): 0.5; Activity (Salmonella typhimurium [23]): 7; Activity (Salmonella typhimurium [24]): 83; Activity (Mus musculus [25]): Non-toxic; Activity_index (Salmonella typhimurium [26]): 0.7; Rm [27]: 2.219; Activity_index (Salmonella typhimurium [28]): 0.8; Activity (Salmonella typhimurium [29]): 75; Activity_index (Salmonella typhimurium [30]): 1; Activity_index (Salmonella typhimurium [31]): 0.7; Rm [32]: -0.1; Activity (Mus musculus [33]): Non-toxic; Activity (Mus musculus [34]): Non-toxic
O=C(/C=C/c1ccccc1)N[C@H]1CCCC[C@@H]1O (racemic)	5	18	inactive	14	0.9	0.9	6	22	inactive	inactive	inactive	19	73	inactive	inactive	0.9	Active	70	-0.18	0.33	Activity (Salmonella typhimurium [21]): 72; Activity_index (Salmonella typhimurium [22]): 0.5; Activity (Salmonella typhimurium [23]): 7; Activity (Salmonella typhimurium [24]): 71; Activity (Mus musculus [25]): Toxic; Activity_index (Salmonella typhimurium [26]): 0.6; Rm [27]: 2.054; Activity_index (Salmonella typhimurium [28]): 0.8; Activity (Salmonella typhimurium [29]): 79; Activity_index (Salmonella typhimurium [30]): 0.9; Activity_index (Salmonella typhimurium [31]): 0.8; Rm [32]: -0.09; Activity (Mus musculus [33]): Non-toxic; Activity (Mus musculus [34]): Toxic
CC(CO)NC(=O)/C=C/c1ccccc1 (racemic)	15	18	inactive	6	0.9	0.9	6	20	inactive	Active	inactive	24	65	inactive	inactive	0.9	Active	67	-0.39	-0.03	Activity (Salmonella typhimurium [21]): 71; Activity_index (Salmonella typhimurium [22]): 1.5; Activity (Salmonella typhimurium [23]): 8; Activity (Salmonella typhimurium [24]): 67; Activity (Mus musculus [25]): Non-toxic; Activity_index (Salmonella typhimurium [26]): 0.6; Rm [27]: 1.39; Activity_index (Salmonella typhimurium [28]): 1; Activity (Salmonella typhimurium [29]): 62; Activity_index (Salmonella typhimurium [30]): 0.9; Activity_index (Salmonella typhimurium [31]): 0.8; Rm [32]: -0.27; Activity (Mus musculus [33]): Non-toxic; Activity (Mus musculus [34]): Non-toxic
O=C(/C=C/c1ccccc1)N1CCC(O)CC1	5	20	inactive	6	0.9	0.8	5	22	inactive	Active	inactive	22	72	inactive	inactive	0.7	Active	70	-0.23	0.18	Activity (Salmonella typhimurium [21]): 76; Activity_index (Salmonella typhimurium [22]): 0.5; Activity (Salmonella typhimurium [23]): 8; Activity (Salmonella typhimurium [24]): 70; Activity_index (Salmonella typhimurium [26]): 0.5; Rm [27]: 2.579; Activity_index (Salmonella typhimurium [28]): 1; Activity (Salmonella typhimurium [29]): 68; Activity_index (Salmonella typhimurium [30]): 1; Activity_index (Salmonella typhimurium [31]): 0.9; Rm [32]: -0.19; Activity (Mus musculus [33]): Non-toxic; Activity (Mus musculus [34]): Non-toxic
